≈ marks a conversion by molar mass, not a printed value. Each block holds one molecule with its values, some of them ahead of it.
How the values were obtained:
[1] = Kinetic solubility of the compound; format: physicochemical; settings: read-out: Kinetic_solubility
Procedure, shortened: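 20 or 40 mM DMSO stocks diluted into filtered water with or without 200 μg/ml methylcellulose. Centrifuged, held 30 min at room temperature, then reversed-phase HPLC (50% ACN / 50 mM potassium phosphate pH 7.0, isocratic). Solubility taken as the highest concentration where absorbance stays linear with log concentration.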

[2] = target: Dihydrofolate reductase (Staphylococcus aureus, UniProt P0A017); assay: Inhibition of Staphylococcus aureus DHFR assessed as reduction in rate of NADPH consumption
Procedure, shortened: (§1)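 DHFR activity followed as NADPH consumption at 340 nm over 5 min. Pure enzyme at limiting concentration, 100 μM NADPH, 1 mM dihydrofolate. Buffer: 50 mM KCl, 10 mM 2-mercaptoethanol, 0.5 mM EDTA, 1 mg/ml BSA. Run in triplicate.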

[3] = Half life in mouse liver microsomes at 5 ug/ml at 37 degC by reverse phase HPLC method; format: ADME
Procedure, shortened: (§2)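 Mouse liver microsomes (0.5 mg/ml) in 0.1 M potassium phosphate pH 7.4 with 200 μg/ml HPMC, 37°C. NADPH-regenerating system: 1.3 mM NADP+, 3.3 mM glucose 6-phosphate, 0.5 U/ml G6P dehydrogenase, 3.3 mM MgCl2. Final compound concentration 5 μg/ml; start by adding microsomes. Controls: DMSO, and compound without microsomes. Quench with ice-cold ACN, solid-phase cleanup, reversed-phase HPLC. Result is percent parent remaining vs pre-incubation. Half-life from the single time point, assuming first-order kinetics.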

[4] = Stability in pH 7.4 simulated intestinal fluid at 5 ug/ml after 24 hrs at 37 degC by reverse phase HPLC method; format: ADME; settings: simulated gi fluid, pH 7.4, 24 h
Procedure, shortened: (§3)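 Compounds incubated 24 h at 37°C in the stated fluid containing 200 μg/ml HPMC. Samples taken before and after incubation, quenched with equal volume ice-cold ACN, centrifuged and the supernatant run on reversed-phase HPLC. Stability = AUC after / AUC before incubation.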

[5] = Drug metabolism in mouse liver microsomes assessed as 4-(3-(4-(2,4-diamino-6-methylpyrimidin-5-yl)but-3-yn-2-yl)-5-methoxyphenyl)pyridine 1-oxide at 10 ug/ml by LC-MS/MS method; format: ADME
Procedure, shortened: (§4)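 Compound at 10 μg/ml incubated 2 h with mouse liver microsomes (0.5 mg/ml protein, 37°C) in 0.1 M potassium phosphate pH 7.4 with 200 μg/ml HPMC and an NADPH-regenerating system. Controls were DMSO alone and reactions quenched with ACN immediately after adding microsomes. Reactions were stopped with equal volume ice-cold ACN, centrifuged, solid-phase purified and analysed by LC-MS/MS. Metabolite share = metabolite AUC / total metabolite AUC in the same injection.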

[6] = Stability in pH 1.2 simulated gastric fluid at 5 ug/ml after 24 hrs at 37 degC by reverse phase HPLC method; format: ADME; settings: simulated gi fluid, pH 1.2, 24 h; procedure, shortened: as §3
[7] = Stability in water at 5 ug/ml after 24 hrs at 37 degC by reverse phase HPLC method; format: physicochemical; settings: buffer; procedure, shortened: as §3
[8] = Stability in mouse liver microsomes assessed as parent compound remaining at 5 ug/ml after 1 hr at 37 degC by reverse phase HPLC method; format: ADME; settings: read-out: Stability; procedure, shortened: as §2
[9] = Drug metabolism in mouse liver microsomes assessed as demethylation at 5 ug/ml after 1 hr at 37 degC by reverse phase HPLC method; format: ADME
[10] = Drug metabolism in mouse liver microsomes assessed as 3-(4-(2,4-diamino-6-methylpyrimidin-5-yl)but-3-yn-2-yl)-5-(pyridin-4-yl)phenol formation at 10 ug/ml by LC-MS/MS method; format: ADME; procedure, shortened: as §4
[11] = Drug metabolism in mouse liver microsomes assessed as 3-(4-(2,4-diamino-6-ethylpyrimidin-5-yl)but-3-yn-2-yl)-5-(pyridin-4-yl)phenol formation at 10 ug/ml by LC-MS/MS method; format: ADME; procedure, shortened: as §4
[12] = Drug metabolism in mouse liver microsomes assessed as 4-(3-(4-(2,4-diamino-6-ethylpyrimidin-5-yl)but-3-yn-2-yl)-5-methoxyphenyl)pyridine 1-oxide formation at 10 ug/ml by LC-MS/MS method; format: ADME; procedure, shortened: as §4
[13] = Drug metabolism in mouse liver microsomes assessed as 4-(3-(3-(2,4-diamino-6-ethylpyrimidin-5-yl)prop-2-ynyl)-4-methoxyphenyl)pyridine 1-oxide formation at 10 ug/ml by LC-MS/MS method; format: ADME; procedure, shortened: as §4
[14] = Drug metabolism in mouse liver microsomes assessed as 2-(3-(2,4-diamino-6-ethylpyrimidin-5-yl)prop-2-ynyl)-4-(pyridin-4-yl)phenol formation at 10 ug/ml by LC-MS/MS method; format: ADME; procedure, shortened: as §4
[15] = tested on: Liver; assay: Drug level in mouse liver microsomes treated with 10 ug/ml 5-(3-(3-methoxy-5-(pyridin-4-yl)phenyl)but-1-ynyl)-6-methylpyrimidine-2,4-diamine by LC-MS/MS method; format: ADME; procedure, shortened: as §4
[16] = tested on: Liver; assay: Drug level in mouse liver microsomes treated with 10 ug/ml 6-ethyl-5-(3-(3-methoxy-5-(pyridin-4-yl)phenyl)prop-1-ynyl)pyrimidine-2,4-diamine by LC-MS/MS method; format: ADME; procedure, shortened: as §4
[17] = tested on: Liver; assay: Drug level in mouse liver microsomes treated with 10 ug/ml 6-ethyl-5-(3-(3-methoxy-5-(pyridin-4-yl)phenyl)but-1-ynyl)pyrimidine-2,4-diamine by LC-MS/MS method; format: ADME; procedure, shortened: as §4
[18] = tested on: Liver; assay: Drug level in mouse liver microsomes treated with 10 ug/ml 6-ethyl-5-(3-(2-methoxy-5-(pyridin-4-yl)phenyl)prop-1-ynyl)pyrimidine-2,4-diamine by LC-MS/MS method; format: ADME; procedure, shortened: as §4
[19] = Drug metabolism in mouse liver microsomes assessed as 2-(4-(2,4-diamino-6-ethylpyrimidin-5-yl)but-3-yn-2-yl)-4-(pyridin-4-yl)phenol formation at 10 ug/ml by LC-MS/MS method; format: ADME; procedure, shortened: as §4
[20] = Drug metabolism in mouse liver microsomes assessed as 4-(3-(4-(2,4-diamino-6-ethylpyrimidin-5-yl)but-3-yn-2-yl)-4-methoxyphenyl)pyridine 1-oxide formation at 10 ug/ml by LC-MS/MS method; format: ADME; procedure, shortened: as §4
[21] = tested on: Liver; assay: Drug level in mouse liver microsomes treated with 10 ug/ml 6-ethyl-5-(3-(2-methoxy-5-(pyridin-4-yl)phenyl)but-1-ynyl)pyrimidine-2,4-diamine by LC-MS/MS method; format: ADME; procedure, shortened: as §4
[22] = tested on: Staphylococcus aureus; assay: Antimicrobial activity against Staphylococcus aureus; format: functional
[23] = Inhibition of Candida glabrata DHFR; parameters: species or system Nakaseomyces glabratus; procedure, shortened: as §1

SMILES: COc1cc(C(C)C#Cc2c(C)nc(N)nc2N)cc(N2CCOCC2)c1 (configuration not stated)
solubility kinetic [1]: > 80 µg/mL

SMILES: CCc1nc(N)nc(N)c1C#CCc1cc(OC)cc(-c2ccncc2)c1
half-life at 5 ug/ml [3]: < 10 min
Stability [4]: Stable
Stability [6]: Stable
Stability [7]: Stable
remaining at 1 h, 5 ug/ml [8]: 0%
Drug metabolism [9]: 6.3%

SMILES: CCc1nc(N)nc(N)c1C#CCc1cc(-c2ccncc2)ccc1OC
half-life at 5 ug/ml [3]: 31 min
Drug metabolism [13]: metabolite_detected
Stability [4]: Stable
Stability [6]: Stable
Stability [7]: Stable
remaining at 1 h, 5 ug/ml [8]: 26.5%
Drug metabolism [9]: 19.7%
Drug metabolism [14]: metabolite_detected

SMILES: Cc1nc(N)nc(N)c1C#CC(C)c1cc(O)cc(-c2ccncc2)c1 (configuration not stated)
Drug metabolism [15]: metabolite_detected

SMILES: CCc1nc(N)nc(N)c1C#CC(C)c1cc(OC)cc(-c2cc[n+]([O-])cc2)c1 (configuration not stated)
Drug metabolism [17]: metabolite_detected

SMILES: CCc1nc(N)nc(N)c1C#CCc1cc(-c2ccncc2)ccc1O
Drug metabolism [18]: metabolite_detected

SMILES: CCc1nc(N)nc(N)c1C#CC(C)c1cc(O)cc(-c2ccncc2)c1 (configuration not stated)
Drug metabolism [17]: metabolite_detected

SMILES: COc1cc(-c2ccccc2)cc(C(C)C#Cc2c(C)nc(N)nc2N)c1 (configuration not stated)
IC50 [2]: 61 nM
solubility kinetic [1]: 20 µg/mL (≈ 55.8 µM)
MIC [22]: 0.72 µg/mL (≈ 2.01 µM)

Now from value to molecule:

IC50 [2]: 26 nM
solubility kinetic [1]: > 80 µg/mL
SMILES: CCc1nc(N)nc(N)c1C#CC(C)c1cc(OC)cc(N2CCOCC2)c1 (configuration not stated)

half-life at 5 ug/ml [3]: 38 min
Stability [4]: Stable
Drug metabolism [5]: metabolite_detected
Stability [6]: Stable
Stability [7]: Stable
remaining at 1 h, 5 ug/ml [8]: 33.7%
Drug metabolism [9]: 15.9%
Drug metabolism [10]: metabolite_detected
SMILES: COc1cc(-c2ccncc2)cc(C(C)C#Cc2c(C)nc(N)nc2N)c1 (configuration not stated)

half-life at 5 ug/ml [3]: 34 min
Stability [4]: Stable
Stability [6]: Stable
Drug metabolism [11]: metabolite_detected
Stability [7]: Stable
remaining at 1 h, 5 ug/ml [8]: 29.2%
Drug metabolism [9]: 28%
Drug metabolism [12]: metabolite_detected
SMILES: CCc1nc(N)nc(N)c1C#CC(C)c1cc(OC)cc(-c2ccncc2)c1 (configuration not stated)

Drug metabolism [16]: metabolite_detected
SMILES: CCc1nc(N)nc(N)c1C#CCc1cc(OC)cc(-c2cc[n+]([O-])cc2)c1

Drug metabolism [16]: metabolite_detected
SMILES: CCc1nc(N)nc(N)c1C#CCc1cc(O)cc(-c2ccncc2)c1

half-life at 5 ug/ml [3]: 65 min
Drug metabolism [19]: metabolite_detected
Drug metabolism [20]: metabolite_detected
SMILES: CCc1nc(N)nc(N)c1C#CC(C)c1cc(-c2ccncc2)ccc1OC (configuration not stated)

IC50 [2]: 45 nM
Drug metabolism [21]: metabolite_detected
SMILES: CCc1nc(N)nc(N)c1C#CC(C)c1cc(-c2cc[n+]([O-])cc2)ccc1OC (configuration not stated)

IC50 [2]: 130 nM
solubility kinetic [1]: 60 µg/mL (≈ 164 µM)
MIC [22]: 91.5 µg/mL (≈ 250 µM)
SMILES: COc1cc(C(C)C#Cc2c(C)nc(N)nc2N)cc(N2CCNCC2)c1 (configuration not stated)

Drug metabolism [15]: metabolite_detected
SMILES: COc1cc(-c2cc[n+]([O-])cc2)cc(C(C)C#Cc2c(C)nc(N)nc2N)c1 (configuration not stated)

IC50 [23]: 0.5 nM
SMILES: COc1cc(-c2cc(C)cc(C)c2)cc(C(C)C#Cc2c(C)nc(N)nc2N)c1 (configuration not stated)

Reference: ChEMBL document CHEMBL3525975, “Acetylenic linkers in lead compounds: a study of the stability of the propargyl-linked antifolates” (Drug Metab Dispos, 2012)
